In ChEMBL document CHEMBL1152863, “Synthesis, HIV-RT inhibitory activity and SAR of 1-benzyl-1H-1,2,3-triazole derivatives of carbohydrates” (Eur J Med Chem, 2009) one finds inhibition, CC50 and IC50 data, which are given here for 15 compounds.

Series [1] concerns the target Human immunodeficiency virus type 1 reverse transcriptase (Human immunodeficiency virus 1) (UniProt Q72547). As to the kind of experiment: Inhibition of polymerase activity of HIV1 recombinant reverse transcriptase expressed in Escherichia coli at 50 uM. The essentials:
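Single-concentration test: compounds at 50 on recombinant HIV-1 RT (66 kDa, E. coli-expressed from pUC12N, Sephadex G-25 fraction) polymerase activity. 50 mM Tris-HCl pH 7.8, 6 mM MgCl2, 1 mM DTT, 50 mM KCl, dTTP with [3H]dTTP, poly(rA)·oligo(dT) template-primer, 1 U enzyme; 30 min at 37 °C; TCA precipitation onto filters, incorporated 3H by scintillation counting.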

Series [2] in a line: Cytotoxicity against african green monkey Vero cells after 72 hrs by MTT assay. The series is classed as cell-based. Particulars: chlorocebus sabaeus. The essentials:
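Vero cells grown in DMEM with 5% FBS, penicillin/streptomycin, 37 °C, 5% CO2; monolayers of about 10^4 cells exposed to several compound concentrations for 72 h. MTT solution (1 mg/mL) then added to assess viability. CC50 obtained by linear regression of dose-response curves; duplicates, at least three independent experiments.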
(Formazan colour is commonly taken as a measure of viable cells.)

Series [3] has as its target Human immunodeficiency virus type 1 reverse transcriptase (Human immunodeficiency virus 1, UniProt Q72547). As to the kind of experiment: Inhibition of polymerase activity of HIV1 recombinant reverse transcriptase expressed in Escherichia coli. The essentials: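 Recombinant HIV-1 RT (66 kDa) expressed in E. coli from plasmid pUC12N, partly purified by Sephadex G-25; compounds tested at different concentrations (0.01-50). Reaction: 50 mM Tris-HCl pH 7.8, 6 mM MgCl2, 1 mM DTT, 50 mM KCl, dTTP plus [3H]dTTP, poly(rA)·oligo(dT), 1 U enzyme; 37 °C, 30 min; stopped with ice-cold 5% TCA/pyrophosphate, filter-collected, 3H counted by scintillation.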

As a reminder, the inhibition is the drop in the measured response relative to a control, in per cent. As a reminder, the CC50 is the concentration that lowers cell viability or growth by half. On to `Cc1c(C(=O)O[C@H]2[C@@H]3OC(C)(C)O[C@@H]3CO[C@]23COC(C)(C)O3)nnn1Cc1ccccc1`, for which the inhibition in series [1] stood at 43.5%. Moreover, the midpoint of cytotoxicity in series [2], the CC50 at 72 h, lay at 2750 µM.

For `Cc1c(C(=O)OC[C@H]2O[C@@H](O)[C@H](O)[C@@H]2O)nnn1Cc1ccccc1`, the inhibition in series [1] is 33.2%. The same compound had a CC50 at 72 h in series [2] of 1170 µM.

Consider `Cc1c(C(=O)O[C@H]2[C@@H](O)[C@H](O)O[C@H](CO)[C@H]2O)nnn1Cc1ccccc1`, for which the inhibition in series [1] was found to be 14%. The compound also yielded a CC50 at 72 h in series [2] of 1440 µM.

On to `Cc1cn([C@H]2C[C@H](N=[N+]=[N-])[C@@H](CO)O2)c(=O)[nH]c1=O` [ZIDOVUDINE], for which half-maximal cytotoxicity in series [2] (CC50 at 72 h) was put at 126 µM.

`Cc1c(C(=O)OC[C@H]2O[C@H](O)[C@H](O)[C@H]2OCc2ccccc2)nnn1Cc1ccccc1`: in series [1], the inhibition came out at 36.2%. Also, the CC50 at 72 h in series [2] came out at 596 µM.

As to `Cc1c(C(=O)OC[C@H]2O[C@H](O)[C@H](O)[C@@H](O)[C@H]2O)nnn1Cc1ccccc1`, the inhibition in series [1] was 45.6%. Besides, the cytotoxic concentration (CC50) at 72 h in series [2] turned out to be 25600 µM.

Take `Cc1c(C(=O)O[C@H]2[C@H]3OC(C)(C)O[C@H]3O[C@@H]2[C@H]2COC(C)(C)O2)nnn1Cc1ccccc1`: the inhibition in series [1] came to 3%. In series [2], this compound displayed a CC50 at 72 h of 3530 µM.

The IC50 is the concentration that gives 50% inhibition. Turning to `CO[C@@H]1O[C@H](COC(=O)c2nnn(Cc3ccccc3)c2C)[C@H]2OC(C)(C)O[C@@H]12`, the inhibition in series [1] amounted to 63.6%. Also, in series [2], the CC50 at 72 h stood at 837 µM. The IC50 in series [3] was 2.2 µM.

On to `Cc1c(C(=O)OC[C@@]2(O)OC[C@@H](O)[C@@H](O)[C@@H]2O)nnn1Cc1ccccc1`, for which the inhibition in series [1] came out at 35.8%. For the same compound, the midpoint of cytotoxicity in series [2], the CC50 at 72 h, lay at 800 µM.

With `Cc1c(C(=O)OC[C@H]2O[C@@H]3OC(C)(C)O[C@@H]3[C@H]2OCc2ccccc2)nnn1Cc1ccccc1`, the inhibition in series [1] came to 65.4%. This compound also had a CC50 at 72 h in series [2] of 724 µM. Besides, in series [3], the IC50 amounted to 1.98 µM.

For the compound `Cc1c(C(=O)O[C@@H]2[C@H]3OC(C)(C)O[C@H]3O[C@@H]2[C@H]2COC(C)(C)O2)nnn1Cc1ccccc1`, in series [1], the inhibition is 64.7%. For the same compound, in series [2], the CC50 at 72 h is 208 µM. Besides, the IC50 in series [3] amounted to 5 µM.

`Cc1c(C(=O)OC[C@H]2O[C@@H]3OC(C)(C)O[C@@H]3[C@H]3OC(C)(C)O[C@H]32)nnn1Cc1ccccc1`: in series [1], the inhibition stood at 28.8%. The same compound had a CC50 at 72 h in series [2] of 123 µM.

In the case of `Cc1c(C(=O)OC[C@@]23OC[C@H]4OC(C)(C)O[C@H]4[C@@H]2OC(C)(C)O3)nnn1Cc1ccccc1`, the inhibition in series [1] stood at 47.9%. This compound displayed a CC50 at 72 h in series [2] of 3380 µM.

Turning to `Cc1c(C(=O)O[C@H]2[C@H](O)[C@@H](CO)OC(O)[C@@H]2O)nnn1Cc1ccccc1` (some centres not stated), the inhibition in series [1] came out at 35.9%. In series [2], it took 1800 µM to reach half-maximal cytotoxicity (CC50 at 72 h).

For the compound `Cc1c(C(=O)O[C@H]2[C@H](O)[C@H](O)CO[C@]2(O)CO)nnn1Cc1ccccc1`, the inhibition in series [1] was 45.6%. The same compound came in with a CC50 at 72 h in series [2] of 649 µM.
